Test results taken from ChEMBL document CHEMBL4038305, “Benzoxaborole Antimalarial Agents. Part 5. Lead Optimization of Novel Amide Pyrazinyloxy Benzoxaboroles and Identification of a Preclinical Candidate” (J Med Chem, 2017).

Key:
[1] = system: Plasmodium berghei; assay: Antimalarial activity against Plasmodium berghei infected in Swiss Webster mouse assessed as mouse survival rate at 200 mg/kg administered once daily via oral gavage for 4 consecutive days beginning 1 hr after infection measured on day 11 post infection relative to control; type: functional
How it was run: (§1)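 P. berghei-infected erythrocytes taken from a previously infected mouse were injected intraperitoneally. Oral dosing, once daily for 4 consecutive days, began 1 h after infection, in polyethylene glycol 300/propylene glycol/water (55/25/20 by weight). Chloroquine at 30 mg/kg was the positive control, with a vehicle-only group. Percent survival was recorded daily from day 4 to day 20.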

[2] = system: Plasmodium berghei; assay: Antimalarial activity against Plasmodium berghei infected in Swiss Webster mouse assessed as mouse survival rate at 200 mg/kg administered once daily via oral gavage for 4 consecutive days beginning 1 hr after infection measured from day 16 to day 19 post infection relative to control; type: functional; how it was run: as §1
[3] = system: Plasmodium berghei; assay: Antimalarial activity against Plasmodium berghei infected in Swiss Webster mouse assessed as mouse survival rate at 100 mg/kg administered once daily via oral gavage for 4 consecutive days beginning 1 hr after infection measured on day 20 post infection relative to control; type: functional
How it was run: (§2)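 Mice given an intraperitoneal injection of P. berghei-infected erythrocytes taken from a previously infected animal. Oral dosing once daily for 4 consecutive days, starting 1 h after infection. Vehicle: polyethylene glycol 300/propylene glycol/water (weight ratio 55/25/20). Percent survival recorded daily from day 4 to day 20. Chloroquine 30 mg/kg and vehicle-only groups served as controls.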

[4] = system: Plasmodium berghei; assay: Antimalarial activity against Plasmodium berghei infected in Swiss Webster mouse assessed as mouse survival rate at 200 mg/kg administered once daily via oral gavage for 4 consecutive days beginning 1 hr after infection measured on day 15 post infection relative to control; type: functional; how it was run: as §1
[5] = system: Plasmodium berghei; assay: Antimalarial activity against Plasmodium berghei infected in Swiss Webster mouse assessed as mouse survival rate at 200 mg/kg administered once daily via oral gavage for 4 consecutive days beginning 1 hr after infection measured on day 7 post infection relative to control; type: functional; how it was run: as §1
[6] = system: Plasmodium berghei; assay: Antimalarial activity against Plasmodium berghei infected in Swiss Webster mouse assessed as mouse survival rate at 200 mg/kg administered once daily via oral gavage for 4 consecutive days beginning 1 hr after infection measured on day 10 post infection relative to control; type: functional; how it was run: as §1
[7] = system: Plasmodium berghei; assay: Antimalarial activity against Plasmodium berghei infected in Swiss Webster mouse assessed as mouse survival rate at 200 mg/kg administered once daily via oral gavage for 4 consecutive days beginning 1 hr after infection measured on day 6 post infection relative to control; type: functional; how it was run: as §1
[8] = system: Plasmodium berghei; assay: Antimalarial activity against Plasmodium berghei infected in Swiss Webster mouse assessed as mouse survival rate at 100 mg/kg administered once daily via oral gavage for 4 consecutive days beginning 1 hr after infection measured on day 15 post infection relative to control; type: functional; how it was run: as §2
[9] = system: Plasmodium berghei; assay: Antimalarial activity against Plasmodium berghei infected in Swiss Webster mouse assessed as mouse survival rate at 200 mg/kg administered once daily via oral gavage for 4 consecutive days beginning 1 hr after infection measured on day 14 post infection relative to control; type: functional; how it was run: as §1
[10] = system: Plasmodium berghei; assay: Antimalarial activity against Plasmodium berghei infected in Swiss Webster mouse assessed as mouse survival rate at 100 mg/kg administered once daily via oral gavage for 4 consecutive days beginning 1 hr after infection measured on day 16 post infection relative to control; type: functional; how it was run: as §2
[11] = system: Plasmodium berghei; assay: Antimalarial activity against Plasmodium berghei infected in Swiss Webster mouse assessed as mouse survival rate at 200 mg/kg administered once daily via oral gavage for 4 consecutive days beginning 1 hr after infection measured on day 4 post infection relative to control; type: functional; how it was run: as §1
[12] = system: Plasmodium berghei; assay: Antimalarial activity against Plasmodium berghei infected in Swiss Webster mouse assessed as mouse survival rate at 1.1 mg/kg administered once daily via oral gavage for 4 consecutive days beginning 1 hr after infection measured on day 6 post infection relative to control; type: functional; how it was run: as §2
[13] = system: Plasmodium berghei; assay: Antimalarial activity against Plasmodium berghei infected in Swiss Webster mouse assessed as mouse survival rate at 1.1 mg/kg administered once daily via oral gavage for 4 consecutive days beginning 1 hr after infection measured on day 4 post infection relative to control; type: functional; how it was run: as §2
[14] = system: Plasmodium berghei; assay: Antimalarial activity against Plasmodium berghei infected in Swiss Webster mouse assessed as mouse survival rate at 200 mg/kg administered once daily via oral gavage for 4 consecutive days beginning 1 hr after infection measured on day 13 post infection relative to control; type: functional; how it was run: as §1
[15] = system: Plasmodium berghei; assay: Antimalarial activity against Plasmodium berghei infected in Swiss Webster mouse assessed as mouse survival rate at 200 mg/kg administered once daily via oral gavage for 4 consecutive days beginning 1 hr after infection measured on day 12 post infection relative to control; type: functional; how it was run: as §1
[16] = system: Plasmodium berghei; assay: Antimalarial activity against Plasmodium berghei infected in Swiss Webster mouse assessed as mouse survival rate at 200 mg/kg administered once daily via oral gavage for 4 consecutive days beginning 1 hr after infection measured on day 8 post infection relative to control; type: functional; how it was run: as §1
[17] = system: Plasmodium berghei; assay: Antimalarial activity against Plasmodium berghei infected in Swiss Webster mouse assessed as mouse survival rate at 200 mg/kg administered once daily via oral gavage for 4 consecutive days beginning 1 hr after infection measured on day 20 post infection relative to control; type: functional; how it was run: as §1
[18] = system: Plasmodium berghei; assay: Antimalarial activity against Plasmodium berghei infected in Swiss Webster mouse assessed as mouse survival rate at 200 mg/kg administered once daily via oral gavage for 4 consecutive days beginning 1 hr after infection measured on day 9 post infection relative to control; type: functional; how it was run: as §1
[19] = system: Plasmodium berghei; assay: Antimalarial activity against Plasmodium berghei infected in Swiss Webster mouse assessed as mouse survival rate at 200 mg/kg administered once daily via oral gavage for 4 consecutive days beginning 1 hr after infection measured on day 5 post infection relative to control; type: functional; how it was run: as §1
[20] = Terminal half life in CD1 mouse at 5 mg/kg, po via gavage by HPLC/MS analysis; type: ADME, organism-based; details: in vivo, read-out: beta t1/2 (converted)
How it was run: (§3)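 Female CD-1 mice, male SD rats or beagle dogs given 5 mg/kg by iv injection or oral gavage. Formulation was PEG300/propylene glycol/water 55/25/20, pH 6. Blood samples analysed by HPLC–MS/MS; parameters include AUC0-inf extrapolated to infinity and terminal half-life.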

[21] = AUC (0 to infinity) in CD1 mouse at 5 mg/kg, iv by HPLC/MS analysis; type: ADME, organism-based; parameters: dose 5 mg/kg, time infinity, route intravenous; details: in vivo
[22] = Volume of distribution at steady state in CD1 mouse at 5 mg/kg, iv by HPLC/MS analysis; type: ADME, organism-based; details: in vivo, read-out: Vdss; how it was run: as §3
[23] = Oral bioavailability in CD1 mouse at 5 mg/kg by HPLC/MS analysis; type: ADME, organism-based; details: in vivo; how it was run: as §3
[24] = Cmax in CD1 mouse plasma at 5 mg/kg, po via gavage by HPLC/MS analysis; type: ADME, organism-based; parameters: dose 5 mg/kg, route oral
How it was run: (§4)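 Female CD-1 mice, male SD rats and beagle dogs received 5 mg/kg either iv or by oral gavage. Vehicle was PEG 300/propylene glycol/water (55/25/20, pH 6). Blood was sampled and drug measured by HPLC-MS/MS.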

[25] = Clearance in CD1 mouse at 5 mg/kg, iv by HPLC/MS analysis; type: ADME, organism-based; details: in vivo; how it was run: as §4
[26] = system: Plasmodium falciparum; assay: Antimalarial activity against Plasmodium falciparum 3D7 0087/N9 infected in NOD/SCID IL2R gamma null mouse assessed as compound concentration in whole blood require to reduce parasitemia in peripheral blood administered once daily via oral gavage for 4 consecutive days measured on day 7 post infection; type: functional
[27] = system: Plasmodium berghei; assay: Antimalarial activity against Plasmodium berghei infected in Swiss Webster mouse assessed as mouse survival rate at 100 mg/kg administered once daily via oral gavage for 4 consecutive days beginning 1 hr after infection measured from day 16 to day 19 post infection relative to control; type: functional; how it was run: as §2

Row | SMILES | survival at 200 mg/kg [1] | survival at 200 mg/kg [4] | survival at 200 mg/kg [5] | survival at 200 mg/kg [6] | survival at 200 mg/kg [7] | survival at 100 mg/kg [8] | survival at 200 mg/kg [9] | survival at 200 mg/kg [11] | survival at 200 mg/kg [14] | survival at 200 mg/kg [15] | survival at 200 mg/kg [16] | survival at 200 mg/kg [17] | survival at 200 mg/kg [18] | survival at 200 mg/kg [19] | half-life [20] | AUC(0-inf) [21] | Vd [22] | bioavailability [23] | Cmax [24] | clearance [25] | other results
1 | Cc1c(Oc2cnc(C(=O)N3CC(O)(C(C)C)C3)cn2)ccc2c1B(O)OC2 | 100% | 100% | 100% | 100% | 100% | 100% | 100% | 100% | 100% | 100% | 100% | 100% | 100% | 100% | – | – | – | – | – | – | survival at 200 mg/kg [2]: 100%; survival at 100 mg/kg [3]: 80%; survival at 100 mg/kg [10]: 100%; survival at 1.1 mg/kg [12]: 100%; survival at 1.1 mg/kg [13]: 100%
2 | Cc1c(Oc2cnc(C(=O)NCCO)cn2)ccc2c1B(O)OC2 | – | – | 100% | 0% | 100% | – | – | 100% | – | – | 80% | – | 80% | 100% | 3 h | 31400 ng·h/mL | 0.636 L/kg | 94% | 4300 ng/mL | 2.65 mL/min/kg | –
3 | Cc1c(Oc2cnc(C(=O)N[C@@H](CO)CC(F)(F)F)cn2)ccc2c1B(O)OC2 | – | – | – | – | – | – | – | – | – | – | – | – | – | – | 3 h | 21000 ng·h/mL | 0.741 L/kg | 64% | 2100 ng/mL | 3.97 mL/min/kg | –
4 | CCC1(O)CN(C(=O)c2cnc(Oc3ccc4c(c3C)B(O)OC4)cn2)C1 | 100% | 100% | 100% | 100% | 100% | – | 100% | 100% | 100% | 100% | 100% | 80% | 100% | 100% | – | – | – | – | – | – | AUCED90 [26]: 1.6 µg.hr/ml/day; survival at 200 mg/kg [2]: 80%
5 | Cc1c(Oc2cnc(C(=O)NC(C)CO)cn2)ccc2c1B(O)OC2 (stereo not given) | – | – | – | – | – | – | – | – | – | – | – | – | – | – | 2.7 h | 39000 ng·h/mL | 0.603 L/kg | 85% | 3800 ng/mL | 2.13 mL/min/kg | –
6 | Cc1c(Oc2cnc(C(=O)N3CC(C)(O)C3)cn2)ccc2c1B(O)OC2 | – | – | – | – | – | 60% | – | – | – | – | – | – | – | – | 6.8 h | 20500 ng·h/mL | 0.888 L/kg | 101% | 3900 ng/mL | 4.07 mL/min/kg | AUCED90 [26]: 1.4 µg.hr/ml/day; survival at 100 mg/kg [10]: 60%
7 | CCC[C@H](CO)NC(=O)c1cnc(Oc2ccc3c(c2C)B(O)OC3)cn1 | 100% | 100% | 100% | 100% | 100% | – | 100% | 100% | 100% | 100% | 100% | 100% | 100% | 100% | 4.5 h | 20500 ng·h/mL | 0.874 L/kg | 103% | 4000 ng/mL | 4.05 mL/min/kg | AUCED90 [26]: 7.45 µg.hr/ml/day; survival at 200 mg/kg [2]: 100%
8 | Cc1c(Oc2cnc(C(=O)N3CC(O)(C(F)(F)F)C3)cn2)ccc2c1B(O)OC2 | – | – | – | – | – | 100% | – | – | – | – | – | – | – | – | – | – | – | – | – | – | survival at 100 mg/kg [3]: 100%; survival at 1.1 mg/kg [12]: 100%; survival at 1.1 mg/kg [13]: 100%; survival at 100 mg/kg [27]: 100%
9 | CCCC1(O)CN(C(=O)c2cnc(Oc3ccc4c(c3C)B(O)OC4)cn2)C1 | 100% | 100% | 100% | 100% | 100% | 80% | 100% | 100% | 100% | 100% | 100% | 0% | 100% | 100% | – | – | – | – | – | – | survival at 100 mg/kg [3]: 0%; survival at 100 mg/kg [27]: 20%
